From paper PMC7064889 (Chembiochem, 2019)

Columns and labels:
Format in all cases: cell-based, human
M21 cells [1] = assay: live cell imaging
Procedure, shortened: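 Cells were grown overnight on glass-slip chambers and counterstained with LysoTracker Red DND-99. They were then incubated 10 min with fluorescent test peptide: 5 μM for the non-PEGylated peptide, 10 μM for the 5 kDa PEGylated peptide. Washing was careful but thorough. Confocal live-cell microscopy followed, with z-stacking and gain set in the peptide channel.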

M21 cells [2] = assay: flow cytometry uptake, M21 cells
Procedure, shortened: (§1)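 Cells (2×10^6) were incubated with fluorescently labelled cyclic RGD test peptide (30 μM) for 0, 10 or 30 min. They were washed with buffer and analysed by flow cytometry. The negative control received no peptide.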

M21L cells = assay: flow cytometry uptake, M21L cells
Procedure, shortened: as §1

[3] = peptide 30 μM, 0, 10, 30 min, 37 °C, medium without FCS

c(RGDw(pyren‐1‐yl)K(PEG5000)) [peptide 2]
colocalization with lysosomes, M21 (M21 cells [1]; LysoTracker Red DND-99, 10 min, 37 °C, peptide 1 5 μM, peptide 2 10 μM): colocalizes largely with lysosomes
localization by z-stacking, M21 (M21 cells [1]; Z-stack, peptide 10 μM, 10 min): presence of peptide inside the cells
mode of uptake (conclusion from flow cytometry and live cell imaging) (M21 cells [2]; M21 versus M21L cells, flow cytometry 30 μM plus imaging): integrin‐mediated endocytosis
0 min sample versus negative control (no peptide), M21 (M21 cells [2]; peptide 30 μM, 0 min): largely overlaps with the 0 min samples
uptake selectivity M21 versus M21L, flow cytometry (M21 cells [2]; peptide 30 μM, 0, 10, 30 min): uptake of peptide 2 only by M21 cells
flow cytometry fluorescence, M21 (M21 cells [2]; [3]): significant fluorescence
0 min sample versus negative control (no peptide), M21L (M21L cells; peptide 30 μM, 0 min): largely overlaps with the 0 min samples
flow cytometry fluorescence, M21L (M21L cells; [3]): not for αv deficient M21L cells
uptake in M21L cells (flow cytometry and live cell imaging) (M21L cells; αv-deficient M21L cells): no uptake in αv‐deficient M21L cells
